Calls of active or inactive are those of the source. The calls are words filed in the database; no cut-off is given here.
Assays:
HeLa [1] = test: Inhibition of mPGES1 mRNA expression in human HeLa cells at 50 uM by RT-PCR method; format: functional, cell-based
Summary of the method: (§1)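 Real-time PCR on treated HeLa cells. mRNA levels were normalized to untreated cells and to β-actin, and significance was assessed by 2-way ANOVA.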

HeLa [2] = test: Increase in IL-6 mRNA expression in human HeLa cells at 50 uM by RT-PCR method relative to control; format: functional; summary of the method: as §1
[3] = Cytotoxicity against human HeLa cells assessed as cell proliferation at 50 uM after 24 hrs by MTT assay; format: toxicity, cell-based; conditions: read-out: Activity
[4] = Antioxidant activity assessed as DPPH radical scavenging activity at 50 uM after 30 mins; format: functional
[5] = target: T1, Polyunsaturated fatty acid 5-lipoxygenase (Homo sapiens) (UniProt P09917); test: Inhibition of human recombinant 5-LOX expressed in Escherichia coli BL21 assessed as decrease in 5-HPETE production at 50 uM preincubated with enzyme followed by arachidonic acid substrate addition by UV-vis spectrophotometry
T1 sequence (whole entry): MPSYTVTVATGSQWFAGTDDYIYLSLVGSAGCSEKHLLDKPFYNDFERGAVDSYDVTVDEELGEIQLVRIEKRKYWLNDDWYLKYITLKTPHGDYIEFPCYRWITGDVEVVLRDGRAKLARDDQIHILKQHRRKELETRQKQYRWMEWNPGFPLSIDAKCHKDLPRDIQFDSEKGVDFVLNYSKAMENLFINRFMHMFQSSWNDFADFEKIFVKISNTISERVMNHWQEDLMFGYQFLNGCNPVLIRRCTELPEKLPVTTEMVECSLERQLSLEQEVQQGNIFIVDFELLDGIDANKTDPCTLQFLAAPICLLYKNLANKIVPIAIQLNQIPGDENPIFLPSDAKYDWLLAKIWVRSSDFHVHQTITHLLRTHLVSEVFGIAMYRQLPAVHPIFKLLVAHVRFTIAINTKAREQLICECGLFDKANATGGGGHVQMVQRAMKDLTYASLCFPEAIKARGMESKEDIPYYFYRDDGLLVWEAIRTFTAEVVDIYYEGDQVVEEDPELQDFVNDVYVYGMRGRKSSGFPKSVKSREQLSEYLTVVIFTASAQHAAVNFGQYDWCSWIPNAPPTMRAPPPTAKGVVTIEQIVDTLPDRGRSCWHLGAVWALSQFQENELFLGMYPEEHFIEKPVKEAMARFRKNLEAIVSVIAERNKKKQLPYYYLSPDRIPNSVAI

[6] = target: T2, Prostaglandin E synthase (Homo sapiens) (UniProt O14684); test: Inhibition of mPGES1 in human HeLa cells assessed as reduction in TNF-alpha induced PGE2 production at 50 uM preincubated for 2 hrs followed by TNF-alpha addition for 24 hrs by ELISA; format: cell-based
T2 sequence (whole entry): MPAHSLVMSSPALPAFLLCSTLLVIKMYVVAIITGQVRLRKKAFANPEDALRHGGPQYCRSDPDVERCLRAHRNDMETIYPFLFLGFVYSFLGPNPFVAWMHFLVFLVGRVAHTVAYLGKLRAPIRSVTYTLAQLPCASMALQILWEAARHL
Summary of the method: (§2)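 Read-out was PGE2 released into the HeLa culture supernatant, measured with an ELISA kit.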

HeLa [7] = test: Inhibition of COX-2 mRNA expression in human HeLa cells at 50 uM by RT-PCR method; format: functional, cell-based; summary of the method: as §1
[8] = target: T3, Polyunsaturated fatty acid 5-lipoxygenase (Homo sapiens, UniProt P09917); test: Inhibition of human recombinant 5-LOX expressed in Escherichia coli BL21 assessed as decrease in 5-HPETE production preincubated with enzyme followed by arachidonic acid substrate addition by UV-vis spectrophotometry
T3 sequence (P09917 whole entry): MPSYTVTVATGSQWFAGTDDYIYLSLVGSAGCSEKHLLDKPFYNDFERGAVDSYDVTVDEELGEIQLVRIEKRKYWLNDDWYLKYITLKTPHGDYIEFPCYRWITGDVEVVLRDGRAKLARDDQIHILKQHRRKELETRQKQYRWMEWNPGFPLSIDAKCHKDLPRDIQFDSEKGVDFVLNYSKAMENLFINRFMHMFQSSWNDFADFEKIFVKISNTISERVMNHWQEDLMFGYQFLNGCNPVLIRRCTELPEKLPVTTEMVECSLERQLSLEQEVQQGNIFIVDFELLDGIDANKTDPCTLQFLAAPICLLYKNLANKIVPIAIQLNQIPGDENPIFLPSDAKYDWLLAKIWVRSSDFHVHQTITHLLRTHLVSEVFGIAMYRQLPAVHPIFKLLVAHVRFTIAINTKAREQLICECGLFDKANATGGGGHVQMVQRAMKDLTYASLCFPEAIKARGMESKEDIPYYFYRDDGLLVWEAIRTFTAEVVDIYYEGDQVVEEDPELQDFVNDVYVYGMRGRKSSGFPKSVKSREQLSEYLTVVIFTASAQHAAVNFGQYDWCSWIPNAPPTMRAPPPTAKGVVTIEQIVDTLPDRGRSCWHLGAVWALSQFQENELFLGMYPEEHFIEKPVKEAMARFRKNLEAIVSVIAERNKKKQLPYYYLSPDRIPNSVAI

[9] = target: T4, Prostaglandin E synthase/G/H synthase 2 (Homo sapiens) (UniProt P35354+O14684); test: Inhibition of COX-2/mPGES1 in human HeLa cells assessed as reduction in TNF-alpha induced PGE2 production at 50 uM preincubated for 15 mins followed by arachidonic acid addition for 15 mins by ELISA; format: cell-based
T4 sequence (P35354 whole entry, looked up, one chain of several): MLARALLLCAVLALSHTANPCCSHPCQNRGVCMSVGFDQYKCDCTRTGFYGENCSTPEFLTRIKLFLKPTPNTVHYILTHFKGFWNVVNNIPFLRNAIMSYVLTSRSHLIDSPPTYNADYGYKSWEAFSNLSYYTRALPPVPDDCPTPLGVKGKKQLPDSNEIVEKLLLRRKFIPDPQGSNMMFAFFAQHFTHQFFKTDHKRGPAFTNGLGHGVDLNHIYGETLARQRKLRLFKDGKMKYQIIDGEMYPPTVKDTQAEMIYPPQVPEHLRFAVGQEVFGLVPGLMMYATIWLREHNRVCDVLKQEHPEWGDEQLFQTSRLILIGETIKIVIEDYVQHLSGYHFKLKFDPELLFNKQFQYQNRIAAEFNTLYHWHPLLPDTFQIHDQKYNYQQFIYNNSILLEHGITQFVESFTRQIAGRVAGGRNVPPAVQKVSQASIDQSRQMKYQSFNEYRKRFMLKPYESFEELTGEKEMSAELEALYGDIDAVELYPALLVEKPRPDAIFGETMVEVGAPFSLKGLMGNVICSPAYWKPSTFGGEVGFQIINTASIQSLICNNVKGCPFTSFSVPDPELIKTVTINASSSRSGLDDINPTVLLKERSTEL
Summary of the method: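 HeLa cells primed with TNF at 50 ng/ml to induce mPGES1, then exposed to compound for 15 min, then challenged with exogenous arachidonic acid for a further 15 min. PGE2 released into the culture supernatant was quantified by ELISA.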

HeLa [10] = test: Increase in NFkappaB mRNA expression in human HeLa cells at 50 uM by RT-PCR method relative to control; format: functional; summary of the method: as §1
HeLa [11] = test: Increase in IFN-gamma mRNA expression in human HeLa cells at 50 uM by RT-PCR method relative to control; format: functional; summary of the method: as §1
HeLa [12] = test: Increase in TGF-beta3 mRNA expression in human HeLa cells at 50 uM by RT-PCR method relative to control; format: functional; summary of the method: as §1
[13] = target: T4, Prostaglandin E synthase/G/H synthase 2 (Homo sapiens); test: Inhibition of COX-2/mPGES1 in human HeLa cells assessed as reduction in TNF-alpha induced PGE2 production at 50 uM after 15 mins followed by ELISA; format: cell-based
Summary of the method: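 TNF-treated HeLa cells were exposed to compound for 15 min without added arachidonic acid. PGE2 released into the culture supernatant was measured by ELISA.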

Prostaglandin E synthase = target: T5, Prostaglandin E synthase (Homo sapiens, UniProt O14684); test: Inhibition of mPGES1 in human HeLa cells assessed as reduction in TNF-alpha induced PGE2 production preincubated for 2 hrs followed by TNF-alpha addition for 24 hrs by ELISA; format: cell-based; summary of the method: as §2
T5 sequence (O14684 whole entry): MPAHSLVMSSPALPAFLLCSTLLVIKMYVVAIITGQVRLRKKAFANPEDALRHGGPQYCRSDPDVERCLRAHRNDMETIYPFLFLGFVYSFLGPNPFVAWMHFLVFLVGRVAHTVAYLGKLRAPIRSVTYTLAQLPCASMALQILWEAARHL

inhibition [5] [%] | inhibition [6] [%] | IC50 [8] [µM] | inhibition [9] [%] | inhibition [13] [%] | IC50 (Prostaglandin E synthase) [µM] | Structure (SMILES) | inhibition (HeLa [1]) | fold change (FC) (HeLa [2]) | viability at 24 h, 50 µM [3] [%] | Activity [4] [%] | inhibition (HeLa [7]) | fold change (FC) (HeLa [10]) | fold change (FC) (HeLa [11]) | fold change (FC) (HeLa [12])
84.1 | 78 | 4.6 | 44 | 76 | – | O=c1oc(-c2ccc(O)c(O)c2)cc2ccccc12 | Active | 1 | 78.7 | 53 to 53.2 | Active | 1 | 5.6 | 1
55.3 | 60 | – | – | – | – | O=c1oc(-c2ccccc2)cc2cccc(O)c12 | – | – | 75.6 | 13.4 | – | – | – | –
59.1 | 44 | – | – | – | 11.3 | COc1ccc(-c2cc3cccc(O)c3c(=O)o2)cc1O | – | – | 77.4 | 17.8 | – | – | – | –
40.9 | 74 | – | 17 | 75 | – | O=c1oc(-c2ccc(O)c(O)c2)cc2cccc(O)c12 [THUNBERGINOL A] | Active | 1 | 68.7 | 49 | Active | 1 | 9.6 | 1
65.9 | 18 | – | – | – | 9.7 | COc1ccc(-c2cc3ccccc3c(=O)o2)cc1O | – | – | 70.5 | 20 | – | – | – | –
78.8 | 73 | 22.8 | – | – | – | COc1cc(-c2cc3ccccc3c(=O)o2)ccc1O | – | – | 65 | 47.8 | – | – | – | –
36.2 | 14 | – | – | – | – | COc1cc(O)c2c(=O)oc(-c3cc(OC)c(OC)c(OC)c3)cc2c1 | – | – | 60.5 | 15.4 | – | – | – | –
36.4 | 74 | – | – | – | 7.1 | O=c1oc(-c2ccc(O)cc2)cc2cccc(O)c12 | – | – | 70.6 | 12.6 | – | – | – | –
– | 50 | – | – | – | – | CC(c1cc2ccccc2s1)N(O)C(N)=O (stereo unspecified) [ZILEUTON] | – | – | 78 | 33.6 | – | – | – | –

— ChEMBL document CHEMBL3872230, “Inhibition of the enzymes in the leukotriene and prostaglandin pathways in inflammation by 3-aryl isocoumarins” (Eur J Med Chem, 2016)
